Source: PubChem
Pf Dd2 inh: P. falciparum Dd2 growth inhibitors, primary screen, SYBR Green fluorescence, single dose replicates. 72 h; hits give low values. activity change, % at 10 µM. 94,000 tested, 2.3% active; in the data active means activity change below about -80%; inconclusive means no clear call, values can overlap the other calls
IDH1 mut inh: inhibitors of IDH1 R132H reductase, primary screen, biochemical, plate reader, single point; 70,000 tested, 0.18% active; diaphorase/resazurin fluorescence, 60 min; Isocitrate dehydrogenase [NADP] cytoplasmic (Homo sapiens), O75874; inhibition, % at 10 µM; in the data active means inhibition above about 34%; inconclusive means no clear call, values can overlap the other calls; inactive means below about 11%;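 further: 0% = DMSO and 100% = no enzyme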
Target sequence (O75874 whole entry R132H): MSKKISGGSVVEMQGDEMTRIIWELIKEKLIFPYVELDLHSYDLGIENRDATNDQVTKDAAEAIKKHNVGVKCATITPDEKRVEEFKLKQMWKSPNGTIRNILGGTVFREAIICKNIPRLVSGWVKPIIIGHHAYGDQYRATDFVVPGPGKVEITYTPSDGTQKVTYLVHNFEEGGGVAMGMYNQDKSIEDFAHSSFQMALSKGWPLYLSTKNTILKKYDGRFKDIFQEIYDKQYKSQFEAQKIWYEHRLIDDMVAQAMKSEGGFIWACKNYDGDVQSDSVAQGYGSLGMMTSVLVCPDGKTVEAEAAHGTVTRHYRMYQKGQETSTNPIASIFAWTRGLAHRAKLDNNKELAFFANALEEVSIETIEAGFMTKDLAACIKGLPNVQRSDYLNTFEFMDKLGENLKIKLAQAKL
T cruzi growth-1: T. cruzi intracellular proliferation inhibitors, primary screen, cell-based, beta-gal Tulahuen parasites, NIH3T3 host, luminescence; inhibition, % at 8.34 µM; T. cruzi beta-gal in NIH3T3, GalScreen luminescence, 90 h; 77,000 tested, 5.9% active; AID 624255, 2012;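 active means mean inhibition above about 93%, with at least 55% of replicates each passing it, limit read from the data, passing the limit was not always enough; inconclusive means only one of those two conditions holds; inactive means neither condition holds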
KDM4C inh: inhibitors of GASC-1 (KDM4C) histone demethylase, primary screen, biochemical, single concentration HTS; GST-KDM4C 2-372, H3K9me3 peptide, LANCE TR-FRET; inhibition, % at 12.5 µM; 96,000 tested, 0.15% active; AID 720574, 2013;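 active means mean replicate inhibition above about 25%, with at least 55% of replicates also reaching it, limit read from the data, passing the limit was not always enough; inconclusive means only one of those two conditions met; inactive means neither condition met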
Target sequence (Q9H3R0 2-372 limits assumed): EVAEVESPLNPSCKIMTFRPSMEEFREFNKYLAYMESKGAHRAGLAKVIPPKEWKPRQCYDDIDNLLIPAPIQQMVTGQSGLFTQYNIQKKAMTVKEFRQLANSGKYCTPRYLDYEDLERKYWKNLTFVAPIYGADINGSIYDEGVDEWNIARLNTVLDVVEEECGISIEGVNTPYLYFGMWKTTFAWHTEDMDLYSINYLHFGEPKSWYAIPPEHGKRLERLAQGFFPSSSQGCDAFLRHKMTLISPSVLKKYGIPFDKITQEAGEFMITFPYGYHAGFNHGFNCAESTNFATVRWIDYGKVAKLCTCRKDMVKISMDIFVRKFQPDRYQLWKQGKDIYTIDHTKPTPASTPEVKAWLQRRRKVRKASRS
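material = GST-tagged GASC-1 (JMJD2C) catalytic fragment, aa 2-372 | amount = enzyme final amount 10 nM | medium = HEPES buffer, pH 7.5, plus ascorbate | also added = H3K9me3 peptide substrate, Fe(II), 2-oxoglutarate | dosing = single dose | times = 30 min demethylation and 1 h detection at room temperature | detection = LANCE TR-FRET | read-out basis = Fall in 671/618 emission ratio as inhibition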
T cruzi growth-2: T. cruzi intracellular proliferation inhibitors, confirmation, cell-based, NIH3T3 host, beta-gal parasite, luminescence, cherry-pick. shares compounds with T cruzi growth-1. T. cruzi beta-gal in NIH3T3, GalScreen luminescence, 90 h. inhibition, % at 8.35 µM. 5,600 tested, 72% active;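 active means mean replicate inhibition above about 95% and at least 55% of replicates individually reaching it, limit read from the data; inconclusive means only one of the two criteria is met; inactive means neither criterion is met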
T cruzi growth-3: inhibitors of intracellular T. cruzi replication, confirmation, NIH3T3 host cells, beta-gal parasites, cherry-pick, set 2; T. cruzi beta-gal in NIH3T3, GalScreen luminescence, 90 h; shares compounds with T cruzi growth-1; 5,600 tested, 21% active; inhibition, % at 2.09 µM;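 active means mean inhibition above about 95%, with at least 55% of replicates also reaching it, limit read from the data; inconclusive means meets just one of the two conditions; inactive means meets neither condition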;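 further: plate controls were neutral control median for no effect and positive control median for full effect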
3T3 cytotox: cytotoxicity in mouse NIH/3T3 fibroblasts, confirmation, cytotoxicity control for T. cruzi proliferation inhibitor project, cell-based, cherry-pick, single point; shares compounds with T cruzi growth-1; cytotoxicity (signal decrease), % at 8.35 µM; NIH/3T3 viability, CellTiter-Glo ATP luminescence, 90 h; 5,600 tested, 14% active;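 active means mean signal decrease across replicates above about 35% based on untreated-well scatter, with enough replicates individually passing, limit read from the data; inconclusive means no rule stated though some were filed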;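 further: 0% = median of neutral control wells and 100% = median of positive control wells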
3T3 cytotox 2: NIH/3T3 fibroblast cytotoxicity, confirmation, cytotoxicity control, cell-based, cherry-pick, single point, set 2 | shares compounds with T cruzi growth-1 | NIH/3T3 viability, CellTiter-Glo ATP luminescence, 90 h | inhibition, % at 24.9 µM | 5,600 tested, 56% active | AID 651744, 2012;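 active means mean loss of cell viability signal at or above a set limit, and enough replicates individually reaching it; inconclusive means meets only the mean limit or only the replicate share; inactive means meets neither condition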;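 further: 0% = median of neutral control wells and 100% = median of positive control wells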
The depositor's hits bear a star; ? = inconclusive; nt = no result shown. The list is not random: actives were taken first. Their share in the collection is about 5.9%.

SMILES	Pf Dd2 inh	IDH1 mut inh	T cruzi growth-1	KDM4C inh	T cruzi growth-2	T cruzi growth-3	3T3 cytotox	3T3 cytotox 2
O=C([C@@H]1[C@@H](CO)[C@@H]2Cn3c(ccc(C4=CCCCC4)c3=O)[C@H]1N2)N1CCC(Cc2ccccc2)CC1	10.2	nt	100.4*	2.1	10.5	17.9	-21.1	-20.9
Cc1nnc(SCC(=O)Nc2cccc([N+](=O)[O-])c2)s1	nt	-0.1	nt	nt	nt	nt	nt	nt
Cc1cccc(-c2ccc([C@H]3[C@H]4CN(S(=O)(=O)c5cccs5)CCCCN4[C@H]3CO)cc2)c1	-6.3	nt	107.2*	2.3	102.7*	99.4*	27.0	45.5*
C[C@@H]1CCCCO[C@@H](CN(C)C(=O)Nc2ccc3c(c2)OCO3)[C@@H](C)CN([C@H](C)CO)C(=O)c2cc(NC(=O)Nc3ccc(F)cc3)ccc2O1	8.4	1.3	36.7	1.1	nt	nt	nt	nt
Cc1ccc(SCCCCSc2nc(C)cc(=O)[nH]2)cc1	nt	0.9	nt	nt	nt	nt	nt	nt
CCC(=O)N1C[C@@H]2[C@H](c3ccccc31)[C@@H](CO)N2C(=O)CC	-75.7	nt	102.0*	-4.1	6.5	3.4	-11.3	-12.5
COc1ccc(NC(=O)CCN2C(=O)c3ccccc3C2=O)cc1Cl	nt	-0.5	nt	nt	nt	nt	nt	nt
CC(C)CC#Cc1ccc2c(c1)O[C@@H](CN(C)C(=O)C1CCC1)[C@@H](C)CN([C@H](C)CO)S2(=O)=O	-44.1	0.1	76.0	-1.1	nt	nt	nt	nt
COc1ccc(-c2ccccc2[C@H]2[C@@H](CO)N(C(=O)C3CCCCC3)[C@H]2C#N)cc1	9.6	nt	nt	-0.2	nt	nt	nt	nt
O=C(NO)c1cccc(C(=O)N/N=C/c2ccc3c(c2)CCO3)c1	nt	-0.1	nt	nt	nt	nt	nt	nt
CNC[C@@H]1Oc2cc(C#Cc3ccccc3OC)ccc2S(=O)(=O)N([C@H](C)CO)C[C@H]1C	nt	-2.3	102.5*	-1.6	102.0*	69.0	27.0	102.6*
Cc1ccc(S(=O)(=O)Nc2ccc3c(c2)C(=O)N([C@@H](C)CO)C[C@@H](C)[C@H](CN(C)S(=O)(=O)c2ccc(F)cc2)OCCCC[C@@H](C)O3)cc1	-21.7	nt	102.8*	0.1	105.9*	66.1	-0.6	6.4
COc1ccccc1CNC(=O)C[C@H]1C[C@H]2c3cc(NC(=O)Nc4ccc(C(F)(F)F)cc4)ccc3O[C@H]2[C@H](CO)O1	-61.2	0.4	133.8*	2.6	107.5*	52.4	-20.5	-19.3
C[C@H]1CN([C@@H](C)CO)S(=O)(=O)c2ccc(C#CCC3CCCC3)cc2O[C@@H]1CN(C)C	-54.7	-1.5	73.1	nt	nt	nt	nt	nt
COc1ccc(S(=O)(=O)N(C)C[C@@H]2OCCCC[C@H](C)Oc3ccc(NS(=O)(=O)c4ccc(C)cc4)cc3C(=O)N([C@@H](C)CO)C[C@H]2C)cc1	-55.9	-1.3	30.8	0.3	nt	nt	nt	nt
C[C@H]1CN([C@@H](C)CO)S(=O)(=O)c2ccc(C3=CCCCC3)cc2O[C@H]1CN(C)C(=O)Cc1ccncc1	-77.2	nt	98.2*	2.1	99.0*	68.0	37.1*	35.7*
C[C@@H]1CCCCO[C@@H](CN(C)Cc2ccccc2)[C@@H](C)CN([C@@H](C)CO)C(=O)c2cc(NC(=O)Nc3cccc4ccccc34)ccc2O1	-18.6	2.4	114.6*	0.7	107.2*	109.2*	17.5	5.8
CO[C@H](CN(C)C(=O)Nc1ccc(Cl)cc1)[C@H](C)CN(Cc1ccccc1Cl)[C@H](C)CO	-51.1	-0.5	109.4*	2.5	108.5*	63.2	?	60.0*
O=C(CSc1nc(-c2ccccc2)cc(C(F)(F)F)n1)N1CCCc2ccccc21	nt	-0.6	nt	nt	nt	nt	nt	nt
C[C@@H]1CCCCO[C@H](CN(C)CC2CCCCC2)[C@H](C)CN([C@H](C)CO)C(=O)c2cc(NC(=O)Nc3ccccc3)ccc2O1	?	nt	?	-1.8	101.5*	89.8	28.5	104.6*
CCc1csc(N2[C@@H](C#N)[C@H](c3ccc(-c4ccc(F)cc4)cc3)[C@@H]2CO)n1	-23.8	nt	105.5*	-2.2	101.7*	43.6	19.4	17.7
COc1ccc(-c2ccc3c(c2)O[C@H](CN(C)C(=O)c2ccccc2F)[C@@H](C)CN([C@@H](C)CO)S3(=O)=O)cc1	-68.7	-0.4	106.3*	-0.1	104.5*	67.7	12.3	54.0*
CCc1cccc(C)c1NC(=O)CSc1nnc(-c2ccc(C)cc2)n1C	nt	-0.2	nt	nt	nt	nt	nt	nt
CCCC#Cc1ccc2c(c1)O[C@@H](CN(C)Cc1ccc3c(c1)OCO3)[C@@H](C)CN([C@@H](C)CO)S2(=O)=O	-75.0	-1.3	126.3*	-1.0	88.7	102.5*	29.3	104.5*
COc1ccc(NC(=O)C(=O)NCC(=O)Nc2ccccc2OC)cc1	nt	-0.3	nt	nt	nt	nt	nt	nt
SMILES	Pf Dd2 inh	IDH1 mut inh	T cruzi growth-1	KDM4C inh	T cruzi growth-2	T cruzi growth-3	3T3 cytotox	3T3 cytotox 2
C[C@H](CO)N1C[C@H](C)[C@H](CN(C)Cc2ccccc2)OCCCC[C@H](C)Oc2ccc(NS(=O)(=O)c3ccc(F)cc3)cc2C1=O	-37.1	nt	?	59.3*	112.9*	78.1	11.3	91.7*
C[C@@H]1CN([C@@H](C)CO)S(=O)(=O)c2ccc(-c3cccc(F)c3)cc2O[C@@H]1CN(C)S(=O)(=O)c1ccc(F)cc1	1.1	nt	119.8	0.1	nt	nt	nt	nt
C[C@H](CO)N1C[C@H](C)[C@H](CN(C)C(=O)Nc2ccc3c(c2)OCO3)OCCCC[C@H](C)Oc2ccc(NC(=O)Nc3ccc(F)cc3)cc2C1=O	-11.3	nt	104.3*	1.0	107.9*	89.2	7.3	6.5
C[C@@H]1CN([C@@H](C)CO)C(=O)CCCn2cc(nn2)CO[C@@H]1CN(C)C(=O)Nc1ccccc1	1.8	-0.1	?	0.1	38.2	-0.3	-13.9	-1.4
O=C(Nc1ccccc1)N1CCCCN2[C@@H](CO)[C@H](c3ccc(C#CC4CC4)cc3)[C@@H]2C1	-17.8	nt	108.0*	-1.1	89.4	69.7	?	103.3*
CN(C)c1ccc2c3c(ccc(N(C)C)c13)[C@](O)(C(F)(F)F)O[C@]2(O)C(F)(F)F	nt	-1.6	nt	nt	nt	nt	nt	nt
C[C@@H]1CCCCO[C@@H](CN(C)S(=O)(=O)c2ccc(F)cc2)[C@@H](C)CN([C@H](C)CO)C(=O)c2cc(NC(=O)Nc3ccc(F)cc3)ccc2O1	-46.3	1.8	-9.4	0.2	nt	nt	nt	nt
